# According to ChEMBL document CHEMBL1142934, “Molecular modeling of the human P2Y2 receptor and design of a selective agonist, 2'-amino-2'-deoxy-2-thiouridine 5'-triphosphate” (J Med Chem, 2007):
# Columns and labels:
# Format in all cases: functional, cell-based
# P2Y purinoceptor 2 = P2Y purinoceptor 2 (Homo sapiens, UniProt P41231); assay: Agonist activity at human recombinant P2Y2 receptor expressed in 1321N1 cells assessed as stimulation of phospholipase C
# Outline: (§1)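 Human P2Y2, P2Y4 or P2Y6 receptors stably expressed in 1321N1 astrocytoma cells. PLC activation was measured across a concentration range of each nucleotide. Tritiated inositol phosphates formed from a radiolabeled myo-inositol precursor were quantified by a standard ion exchange method. Values are mean ± standard error, N = 3.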
# P2Y purinoceptor 6 [1] = molecular target: T1, P2Y purinoceptor 6 (Homo sapiens, UniProt Q15077); assay: Agonist activity at human recombinant P2Y6 receptor expressed in 1321N1 cells assessed as intracellular calcium mobilization
# T1 sequence (Q15077 whole entry): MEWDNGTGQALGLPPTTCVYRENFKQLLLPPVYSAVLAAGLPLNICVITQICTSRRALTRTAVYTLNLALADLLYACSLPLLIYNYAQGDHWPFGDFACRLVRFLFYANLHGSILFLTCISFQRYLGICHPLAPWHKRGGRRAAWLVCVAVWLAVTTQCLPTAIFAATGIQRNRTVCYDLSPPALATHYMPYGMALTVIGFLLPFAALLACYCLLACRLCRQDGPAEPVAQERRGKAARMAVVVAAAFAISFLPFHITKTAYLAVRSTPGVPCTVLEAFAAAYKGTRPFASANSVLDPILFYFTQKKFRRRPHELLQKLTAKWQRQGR
# P2Y purinoceptor 6 [2] = molecular target: T1, P2Y purinoceptor 6; assay: Agonist activity at human recombinant P2Y6 receptor expressed in 1321N1 cells assessed as stimulation of phospholipase C
# Outline: as §1, with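 “method. EC50 was the concentration giving 50% of the maximal effect, fitted with a four-parameter logistic equation.” for “method.”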
# P2Y purinoceptor 4 [3] = molecular target: T2, P2Y purinoceptor 4 (Homo sapiens, UniProt P51582); assay: Agonist activity at human recombinant P2Y4 receptor expressed in 1321N1 cells assessed as stimulation of phospholipase C
# T2 sequence (P51582 whole entry): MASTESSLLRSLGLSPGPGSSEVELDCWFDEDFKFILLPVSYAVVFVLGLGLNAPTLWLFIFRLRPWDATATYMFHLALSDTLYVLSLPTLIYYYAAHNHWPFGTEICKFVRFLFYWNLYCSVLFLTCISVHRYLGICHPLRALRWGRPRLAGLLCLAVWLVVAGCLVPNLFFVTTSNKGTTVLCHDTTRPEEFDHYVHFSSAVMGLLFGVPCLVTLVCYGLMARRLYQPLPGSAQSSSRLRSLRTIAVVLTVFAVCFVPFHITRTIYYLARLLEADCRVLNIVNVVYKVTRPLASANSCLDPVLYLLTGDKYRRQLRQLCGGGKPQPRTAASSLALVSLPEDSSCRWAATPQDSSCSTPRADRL
# Outline: as §1, with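 “method. EC50 was the concentration giving 50% of the maximal effect, fitted with a four-parameter logistic equation.” for “method.”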
# P2Y purinoceptor 4 [4] = molecular target: T2, P2Y purinoceptor 4; assay: Antagonistic activity at human recombinant P2Y4 receptor expressed in 1321N1 cells; details: filed as antagonist
# P2Y purinoceptor 2, sequence (P41231 whole entry): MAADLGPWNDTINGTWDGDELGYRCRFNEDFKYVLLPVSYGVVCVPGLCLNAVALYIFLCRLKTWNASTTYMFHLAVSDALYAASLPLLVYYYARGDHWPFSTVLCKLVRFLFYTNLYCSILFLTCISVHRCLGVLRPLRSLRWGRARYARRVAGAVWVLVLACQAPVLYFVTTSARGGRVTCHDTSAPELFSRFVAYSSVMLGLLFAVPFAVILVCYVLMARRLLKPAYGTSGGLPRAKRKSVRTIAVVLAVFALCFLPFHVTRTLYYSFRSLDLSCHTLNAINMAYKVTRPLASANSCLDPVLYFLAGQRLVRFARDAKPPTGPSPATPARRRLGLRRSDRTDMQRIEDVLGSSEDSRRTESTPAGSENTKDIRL
Compound,EC50 (P2Y purinoceptor 2),EC50 (P2Y purinoceptor 6 [2]),EC50 (P2Y purinoceptor 4 [3]),also measured
O=c1ccn([C@H]2C[C@H](O)[C@@H](COP(=O)(O)OP(=O)(O)OP(=O)(O)O)O2)c(=O)[nH]1,1080 nM (agonist),–,–,–
O=c1ccn([C@@H]2O[C@H](COP(=O)(O)OP(=O)(O)OP(=O)(O)OP(=O)(O)OC[C@H]3O[C@@H](n4ccc(=O)[nH]c4=O)[C@H](O)[C@@H]3O)[C@@H](O)[C@H]2O)c(=O)[nH]1 [DIQUAFOSOL],–,–,–,EC50 (P2Y purinoceptor 6 [1]): 20000 nM (agonist)
Nc1ccn([C@H]2C[C@H](O)[C@@H](COP(=O)(O)OP(=O)(O)OP(=O)(O)OP(=O)(O)OC[C@H]3O[C@@H](n4ccc(=O)[nH]c4=O)[C@H](O)[C@@H]3O)O2)c(=O)n1 [DENUFOSOL],270 nM (agonist),–,–,–
O=c1ccn([C@@H]2O[C@H](COP(=O)(O)OP(=O)(O)OP(=O)(O)OP(=O)(O)OC[C@H]3OC(O)[C@H](O)[C@@H]3O)[C@@H](O)[C@H]2O)c(=O)[nH]1 (some centres not stated),1880 nM (agonist),–,–,–
CO[C@@H]1[C@H](O)[C@@H](COP(=O)(O)OP(=O)(O)OP(=O)(O)O)O[C@H]1n1ccc(=O)[nH]c1=O,14300 nM (agonist),–,–,–
[N-]=[N+]=Nc1cn([C@@H]2O[C@H](COP(=O)(O)OP(=O)(O)OP(=O)(O)O)[C@@H](O)[C@H]2O)c(=O)[nH]c1=O,1800 nM (agonist),467 nM (agonist),–,–
N[C@@H]1[C@H](O)[C@@H](COP(=O)(O)OP(=O)(O)OP(=O)(O)O)O[C@H]1n1ccc(=O)[nH]c1=O,62 nM (agonist),> 100000 nM,1200 nM (agonist),–
O=C(N[C@@H]1[C@H](O)[C@@H](COP(=O)(O)OP(=O)(O)OP(=O)(O)O)O[C@H]1n1ccc(=O)[nH]c1=S)C(F)(F)F,470 nM (agonist),–,8300 nM (agonist),–
CC(=O)N[C@@H]1[C@H](O)[C@@H](COP(=O)(O)OP(=O)(O)OP(=O)(O)O)O[C@H]1n1ccc(=O)[nH]c1=S,6500 nM (agonist),–,–,–
O=c1[nH]c(=O)n([C@@H]2O[C@H](COP(=O)(O)OP(=O)(O)OP(=O)(O)O)[C@@H](O)[C@H]2O)cc1I,830 nM (agonist),–,–,–
O=c1ccn([C@@H]2O[C@H](COP(=O)(O)OP(=O)(O)OP(=O)(O)S)[C@@H](O)[C@H]2O)c(=O)[nH]1 (some centres not stated),240 nM (agonist),–,–,–
Cc1cn([C@@H]2O[C@H](COP(=O)(O)OP(=O)(O)OP(=O)(O)O)[C@@H](O)[C@H]2O)c(=O)[nH]c1=O [THYMIDINE_TRIPHOSPHATE],480 nM (agonist),140 nM (agonist),3900 nM (agonist),–
O=c1ccn([C@@H]2O[C@H](COP(=O)(O)OP(=O)(O)OP(=O)(O)O)[C@@H](O)[C@H]2O)c(=O)[nH]1 [URIDINE TRIPHOSPHATE],49 nM (agonist),–,73 nM (agonist),EC50 (P2Y purinoceptor 6 [1]): > 10000 nM (agonist)
O=c1ccn([C@@H]2O[C@H](COP(=O)(O)OP(=O)(O)OP(=O)(O)O)[C@@H](O)[C@H]2O)c(=S)[nH]1,35 nM (agonist),1500 nM (agonist),350 nM (agonist),–
O=c1[nH]c(=O)n([C@@H]2O[C@H](COP(=O)(O)OP(=O)(O)OP(=O)(O)O)[C@@H](O)[C@H]2O)cc1Br,750 nM (agonist),–,–,–
Nc1cn([C@@H]2O[C@H](COP(=O)(O)OP(=O)(O)OP(=O)(O)O)[C@@H](O)[C@H]2O)c(=O)[nH]c1=O,5600 nM (agonist),333 nM (agonist),–,–
N[C@@H]1[C@H](O)[C@@H](COP(=O)(O)OP(=O)(O)OP(=O)(O)O)O[C@H]1n1ccc(=O)[nH]c1=S,8 nM (agonist),> 10000 nM,2400 nM (agonist),–
Nc1ncnc2c1ncn2[C@@H]1O[C@H](COP(=O)(O)OP(=O)(O)OP(=O)(O)O)[C@@H](O)[C@H]1O,–,–,–,Activity (P2Y purinoceptor 4 [4]): Antagonist; Kb (P2Y purinoceptor 4 [4]): 708 nM
